The source made the active and inactive calls.
Legend:
Mus musculus [1] = assay: Inhibition of opioid-withdrawal symptom in morphine-pelleted Swiss Webster mouse assessed as reduction in paw tremors at 1 mg/kg, sc observed after 20 mins; type: functional, organism-based
Summary of the method: (§1)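 Male Swiss Webster mice, n = 5, implanted with 75 mg morphine pellet at base of neck. After 72 h, 30 min habituation in observation chamber, then test compound s.c. Wet-dog shakes, escape jumps and paw tremors counted over 20 min.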

Mu-type opioid receptor [2] = molecular target: T1, Mu-type opioid receptor (Mus musculus, UniProt P42866); assay: Displacement of [3H]-Naloxone from mouse mu opioid receptor expressed in CHO cells incubated for […] by competitive radioligand binding assay; type: cell-based
[3] = Selectivity index, ratio of Ki for mouse kappa opioid receptor expressed in CHO cells to Ki for mouse mu opioid receptor expressed in CHO cells
Mus musculus [4] = assay: Inhibition of morphine-induced antinociceptive activity in Swiss Webster mouse assessed as decrease in latency to tail withdrawal at 10 mg/kg, sc administered 5 mins before morphine stimulation observed for 20 mins by warm water tail withdrawal assay; type: functional, organism-based
Summary of the method: (§2)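 Male Swiss Webster mice, n ≥ 5, baseline latency 2–4 s. Test compound given s.c. 5 min before morphine 10 mg/kg. Tail immersion at 56 ± 0.1 °C 20 min after morphine, 10 s cutoff, %MPE per mouse.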

[5] = Selectivity index, ratio of Ki for human delta opioid receptor expressed in CHO cells to Ki for mouse mu opioid receptor expressed in CHO cells
Mu-type opioid receptor [6] = molecular target: T1, Mu-type opioid receptor; assay: Antagonist activity at mouse mu opioid receptor expressed in CHO cells cotransfected with Galphaqi5 assessed as inhibition of DAMGO-induced increase in intracellular calcium concentration preincubated for 60 mins in Fluo4AM solution followed by compound addition and further incubated for 15 mins followed by DAMGO stimulation by Fluo4AM dye based assay; type: functional, cell-based
Summary of the method: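 Gαqi5-transfected mMOR-CHO cells loaded 60 min with Fluo-4 AM/probenecid. Triplicate per concentration, at least three repeats, mean ± SEM. Naltrexone as control. IC50 by non-linear regression.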

Mu-type opioid receptor [7] = molecular target: T1, Mu-type opioid receptor; assay: Agonist activity at recombinant mouse mu opioid receptor expressed in CHO cell membrane assessed as [35]-GTPgammaS binding incubated for […] by scintillation counting method
[8] = molecular target: Delta-type opioid receptor (Homo sapiens, UniProt P41143); assay: Displacement of [3H]-[…] from human delta opioid receptor expressed in CHO cells incubated for […] by competitive radioligand binding assay; type: cell-based
Mu-type opioid receptor [9] = molecular target: T1, Mu-type opioid receptor; assay: (§3) Agonist activity at mouse mu opioid receptor expressed in CHO cells assessed as inhibition of forskolin-induced cAMP formation incubated for 8 min followed by forskolin stimulation by ELISA; type: functional, cell-based
Mus musculus [10] = assay: Inhibition of opioid-withdrawal symptom in morphine-pelleted Swiss Webster mouse assessed as reduction in wet dog shakes at 1 mg/kg, sc observed after 20 mins; type: functional, organism-based; summary of the method: as §1
Mus musculus [11] = assay: Inhibition of opioid-withdrawal symptom in morphine-pelleted Swiss Webster mouse assessed as reduction in paw tremors at 8 mg/kg, sc observed after 20 mins; type: functional, organism-based; summary of the method: as §1
Mus musculus [12] = assay: Inhibition of opioid-withdrawal symptom in morphine-pelleted Swiss Webster mouse assessed as reduction in escape jumps at 1 mg/kg, sc observed after 20 mins; type: functional, organism-based; summary of the method: as §1
[13] = molecular target: Kappa-type opioid receptor (Mus musculus, UniProt P33534); assay: Displacement of [3H]-[…] from mouse kappa opioid receptor expressed in CHO cells incubated for […] by competitive radioligand binding assay; type: cell-based
Mus musculus [14] = assay: Inhibition of opioid-withdrawal symptom in morphine-pelleted Swiss Webster mouse assessed as reduction in escape jumps at 8 mg/kg, sc observed after 20 mins; type: functional, organism-based; summary of the method: as §1
Mus musculus [15] = assay: Inhibition of opioid-withdrawal symptom in morphine-pelleted Swiss Webster mouse assessed as reduction in wet dog shakes at 8 mg/kg, sc observed after 20 mins; type: functional, organism-based; summary of the method: as §1
Mus musculus [16] = assay: Inhibition of morphine-induced antinociceptive activity in subcutaneously dosed Swiss Webster mouse assessed as decrease in latency to tail withdrawal administered 5 mins before morphine stimulation observed for 20 mins by warm water tail withdrawal assay; type: functional; summary of the method: as §2
[17] = molecular target: Delta-type opioid receptor (Mus musculus, UniProt P32300); assay: Displacement of [3H]-diprenorphine from mouse delta opioid receptor expressed in CHO cells incubated for […] by competitive radioligand binding assay; type: cell-based
[18] = molecular target: Mu-type opioid receptor (Mus musculus) (UniProt P42866); assay: Agonist activity at recombinant mouse mu opioid receptor expressed in CHO cell membrane assessed as [35]-GTPgammaS binding incubated for […] by scintillation counting method relative to DAMGO
[19] = molecular target: Mu-type opioid receptor (Mus musculus) (UniProt P42866); assay: Agonist activity at mouse mu opioid receptor expressed in CHO cells cotransfected with Galphaqi5 assessed as intracellular calcium level preincubated for 60 mins in Fluo4AM solution followed by compound addition by Fluo4AM dye based assay; type: functional, cell-based
[20] = molecular target: Mu-type opioid receptor (Mus musculus) (UniProt P42866); assay: as §3; type: functional, cell-based
Summary of the method: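 mMOR-CHO cells grown to confluency, pre-incubated 30 min at 37°C with 1 mM IBMX, 200 μM Ro 20-1724, bovine serum albumin and 20 mM HEPES (pH 7.2-7.5). Ligand then added with 10 μM forskolin for 8 min at 37°C. Media removed, cells rinsed with PBS, cAMP measured by ELISA. DMEM/F12 used as solvent throughout.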

Mus musculus [21] = assay: Inhibition of opioid-withdrawal symptom in morphine-pelleted Swiss Webster mouse assessed as reduction in escape jumps at 50 mg/kg, sc observed after 20 mins; type: functional, organism-based; summary of the method: as §1
[22] = Toxicity in placebo-pelleted Swiss Webster mouse assessed as escape jumps at 20 mg/kg, sc observed after 20 mins; type: organism-based; conditions: in vivo
Summary of the method: (§4)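 Male Swiss Webster mice, n = 5, placebo-pelleted. Tested 72 h after implantation, following 30 min chamber habituation. Compound given s.c.; wet-dog shakes, escape jumps and paw tremors counted over 20 min.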

[23] = Toxicity in placebo-pelleted Swiss Webster mouse assessed as wet dog shakes at 20 mg/kg, sc observed after 20 mins; type: organism-based; conditions: in vivo; summary of the method: as §4
Mus musculus [24] = assay: Inhibition of opioid-withdrawal symptom in morphine-pelleted Swiss Webster mouse assessed as reduction in paw tremors at 50 mg/kg, sc observed after 20 mins; type: functional, organism-based; summary of the method: as §1
Mus musculus [25] = assay: Inhibition of opioid-withdrawal symptom in morphine-pelleted Swiss Webster mouse assessed as reduction in wet dog shakes at 50 mg/kg, sc observed after 20 mins; type: functional, organism-based; summary of the method: as §1
[26] = Toxicity in placebo-pelleted Swiss Webster mouse assessed as paw tremors at 20 mg/kg, sc observed after 20 mins; type: organism-based; conditions: in vivo; summary of the method: as §4

| Structure (SMILES) | inhibition (Mus musculus [1]) | Ki (Mu-type opioid receptor [2]) [nM] | Ratio Ki [3] | inhibition (Mus musculus [4]) | Ratio Ki [5] | IC50 (Mu-type opioid receptor [6]) [nM] | EC50 (Mu-type opioid receptor [7]) [nM] | Ki [8] [nM] | inhibition (Mus musculus [10]) | inhibition (Mus musculus [12]) | Ki [13] [nM] | AD50 (Mus musculus [16]) [mg/kg] | Emax [18] [%] | Activity [19] | Emax [20] [%] | also measured |
| --- | --- | --- | --- | --- | --- | --- | --- | --- | --- | --- | --- | --- | --- | --- | --- | --- |
| Cl.O=C(N[C@H]1CC[C@@]2(O)[C@H]3Cc4ccc(O)c5c4[C@@]2(CCN3CC2CC2)[C@H]1O5)c1cccc2ccsc12 | Active | 0.31 | 8.5 | Active | 26.9 | 566 | 6.21 | 8.35 | Active | Active | 2.65 | 0.29 |  |  |  | EC50 (Mu-type opioid receptor [9]; cho): Not Active; inhibition (Mus musculus [11]): Active; inhibition (Mus musculus [14]): Active; inhibition (Mus musculus [15]): Active |
| Cl.O=C(N[C@H]1CC[C@@]2(O)[C@H]3Cc4ccc(O)c5c4[C@@]2(CCN3CC2CC2)[C@H]1O5)c1cccc2cc[nH]c12 |  |  |  |  |  |  |  |  |  |  |  | 2.07 | 19.1 |  |  | Ki [17]: 13.7 nM |
| Cl.O=C(N[C@H]1CC[C@@]2(O)[C@H]3Cc4ccc(O)c5c4[C@@]2(CCN3CC2CC2)[C@H]1O5)c1cccc2occc12 | Active | 0.26 | 19.2 | Active | 65 | 50.7 | 0.77 | 16.9 | Active | Active | 4.98 | 0.29 | 10 | inactive | 18.9 | EC50 (Mu-type opioid receptor [9]; read-out: EC50): 80 nM |
| Cl.O=C(N[C@@H]1CC[C@@]2(O)[C@H]3Cc4ccc(O)c5c4[C@@]2(CCN3CC2CC2)[C@H]1O5)c1cccc2ccoc12 | Active |  |  | Active |  |  |  |  | Active | Active | 0.81 | 0.18 | 27.3 | inactive | 35.7 | inhibition (Mus musculus [21]): Active; Activity [22]: Non-Toxic; Activity [23]: Non-Toxic; inhibition (Mus musculus [24]): Active; inhibition (Mus musculus [25]): Active; Activity [26]: Non-Toxic |

From ChEMBL document CHEMBL4321862, “Application of Bivalent Bioisostere Concept on Design and Discovery of Potent Opioid Receptor Modulators” (J Med Chem, 2019)
